Results from ChEMBL document CHEMBL3861950, “Design, synthesis and evaluation of novel 19F magnetic resonance sensitive protein tyrosine phosphatase inhibitors” (Medchemcomm, 2016).
pIC50: −log10 of the molar value.

Legend:
[1] = molecular target: T1, Tyrosine-protein phosphatase non-receptor type 22 (Homo sapiens, UniProt Q9Y2R2); assay: Inhibition of recombinant LYP (unknown origin) using pNPP as substrate by spectrophotometric method
T1 sequence (Q9Y2R2 whole entry): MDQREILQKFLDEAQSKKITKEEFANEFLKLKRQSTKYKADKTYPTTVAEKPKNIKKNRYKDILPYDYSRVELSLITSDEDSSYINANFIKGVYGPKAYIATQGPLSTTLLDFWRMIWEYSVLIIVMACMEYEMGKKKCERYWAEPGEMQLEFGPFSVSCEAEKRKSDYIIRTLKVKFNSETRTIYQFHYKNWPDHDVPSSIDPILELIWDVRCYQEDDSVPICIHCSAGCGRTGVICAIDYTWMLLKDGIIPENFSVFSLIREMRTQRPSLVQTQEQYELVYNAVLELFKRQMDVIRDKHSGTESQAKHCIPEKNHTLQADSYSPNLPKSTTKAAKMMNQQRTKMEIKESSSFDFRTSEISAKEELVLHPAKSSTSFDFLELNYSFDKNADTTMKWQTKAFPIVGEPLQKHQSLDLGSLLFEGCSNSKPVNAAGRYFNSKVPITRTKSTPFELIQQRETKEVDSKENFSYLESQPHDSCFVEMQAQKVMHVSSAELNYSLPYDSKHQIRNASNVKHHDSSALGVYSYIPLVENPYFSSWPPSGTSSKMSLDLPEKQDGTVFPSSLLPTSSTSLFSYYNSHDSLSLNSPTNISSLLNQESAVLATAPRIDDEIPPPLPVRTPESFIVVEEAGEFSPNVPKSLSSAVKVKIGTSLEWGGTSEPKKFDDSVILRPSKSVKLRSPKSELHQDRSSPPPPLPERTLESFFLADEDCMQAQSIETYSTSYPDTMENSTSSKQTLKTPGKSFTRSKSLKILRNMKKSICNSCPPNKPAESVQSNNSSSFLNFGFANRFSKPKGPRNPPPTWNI
Procedure, shortened: (§1)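 Recombinant PTP prepared in-house, assayed with pNPP substrate in 50 mM 3,3-dimethylglutarate buffer pH 7.0 containing 1 mM EDTA and 150 mM NaCl at 25 °C, in 96-well format. p-Nitrophenol product was quantified by absorbance at 405 nm. Non-enzymatic pNPP hydrolysis was corrected using a no-enzyme control.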

[2] = molecular target: T2, Tyrosine-protein phosphatase non-receptor type 11 (Homo sapiens, UniProt Q06124); assay: Inhibition of recombinant SHP2 (unknown origin) using pNPP as substrate by spectrophotometric method; procedure, shortened: as §1
T2 sequence (Q06124 whole entry): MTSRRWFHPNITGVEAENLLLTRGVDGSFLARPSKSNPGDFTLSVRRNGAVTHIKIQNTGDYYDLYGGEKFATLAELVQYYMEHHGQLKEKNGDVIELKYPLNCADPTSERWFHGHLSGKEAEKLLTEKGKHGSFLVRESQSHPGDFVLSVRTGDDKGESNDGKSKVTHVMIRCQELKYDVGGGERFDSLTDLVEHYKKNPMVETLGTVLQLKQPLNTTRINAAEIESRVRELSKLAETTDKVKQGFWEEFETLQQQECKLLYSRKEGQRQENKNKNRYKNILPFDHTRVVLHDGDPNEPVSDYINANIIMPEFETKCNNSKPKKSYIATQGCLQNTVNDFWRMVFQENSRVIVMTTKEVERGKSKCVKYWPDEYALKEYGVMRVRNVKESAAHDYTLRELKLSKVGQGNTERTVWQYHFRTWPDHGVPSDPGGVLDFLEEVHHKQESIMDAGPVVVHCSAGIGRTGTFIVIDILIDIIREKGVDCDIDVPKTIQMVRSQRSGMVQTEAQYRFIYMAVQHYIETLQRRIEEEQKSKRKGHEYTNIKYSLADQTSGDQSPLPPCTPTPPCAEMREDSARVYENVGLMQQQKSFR

[3] = molecular target: Tyrosine-protein phosphatase non-receptor type 13 (Homo sapiens, UniProt Q12923); assay: Inhibition of recombinant FAP1 (unknown origin) using pNPP as substrate by spectrophotometric method; procedure, shortened: as §1
[4] = Selectivity ratio of IC50 for recombinant FAP1 (unknown origin) to IC50 for recombinant Mycobacterium tuberculosis PTPB

Tyrosine-protein phosphatase non-receptor type 13, sequence (Q12923 whole entry): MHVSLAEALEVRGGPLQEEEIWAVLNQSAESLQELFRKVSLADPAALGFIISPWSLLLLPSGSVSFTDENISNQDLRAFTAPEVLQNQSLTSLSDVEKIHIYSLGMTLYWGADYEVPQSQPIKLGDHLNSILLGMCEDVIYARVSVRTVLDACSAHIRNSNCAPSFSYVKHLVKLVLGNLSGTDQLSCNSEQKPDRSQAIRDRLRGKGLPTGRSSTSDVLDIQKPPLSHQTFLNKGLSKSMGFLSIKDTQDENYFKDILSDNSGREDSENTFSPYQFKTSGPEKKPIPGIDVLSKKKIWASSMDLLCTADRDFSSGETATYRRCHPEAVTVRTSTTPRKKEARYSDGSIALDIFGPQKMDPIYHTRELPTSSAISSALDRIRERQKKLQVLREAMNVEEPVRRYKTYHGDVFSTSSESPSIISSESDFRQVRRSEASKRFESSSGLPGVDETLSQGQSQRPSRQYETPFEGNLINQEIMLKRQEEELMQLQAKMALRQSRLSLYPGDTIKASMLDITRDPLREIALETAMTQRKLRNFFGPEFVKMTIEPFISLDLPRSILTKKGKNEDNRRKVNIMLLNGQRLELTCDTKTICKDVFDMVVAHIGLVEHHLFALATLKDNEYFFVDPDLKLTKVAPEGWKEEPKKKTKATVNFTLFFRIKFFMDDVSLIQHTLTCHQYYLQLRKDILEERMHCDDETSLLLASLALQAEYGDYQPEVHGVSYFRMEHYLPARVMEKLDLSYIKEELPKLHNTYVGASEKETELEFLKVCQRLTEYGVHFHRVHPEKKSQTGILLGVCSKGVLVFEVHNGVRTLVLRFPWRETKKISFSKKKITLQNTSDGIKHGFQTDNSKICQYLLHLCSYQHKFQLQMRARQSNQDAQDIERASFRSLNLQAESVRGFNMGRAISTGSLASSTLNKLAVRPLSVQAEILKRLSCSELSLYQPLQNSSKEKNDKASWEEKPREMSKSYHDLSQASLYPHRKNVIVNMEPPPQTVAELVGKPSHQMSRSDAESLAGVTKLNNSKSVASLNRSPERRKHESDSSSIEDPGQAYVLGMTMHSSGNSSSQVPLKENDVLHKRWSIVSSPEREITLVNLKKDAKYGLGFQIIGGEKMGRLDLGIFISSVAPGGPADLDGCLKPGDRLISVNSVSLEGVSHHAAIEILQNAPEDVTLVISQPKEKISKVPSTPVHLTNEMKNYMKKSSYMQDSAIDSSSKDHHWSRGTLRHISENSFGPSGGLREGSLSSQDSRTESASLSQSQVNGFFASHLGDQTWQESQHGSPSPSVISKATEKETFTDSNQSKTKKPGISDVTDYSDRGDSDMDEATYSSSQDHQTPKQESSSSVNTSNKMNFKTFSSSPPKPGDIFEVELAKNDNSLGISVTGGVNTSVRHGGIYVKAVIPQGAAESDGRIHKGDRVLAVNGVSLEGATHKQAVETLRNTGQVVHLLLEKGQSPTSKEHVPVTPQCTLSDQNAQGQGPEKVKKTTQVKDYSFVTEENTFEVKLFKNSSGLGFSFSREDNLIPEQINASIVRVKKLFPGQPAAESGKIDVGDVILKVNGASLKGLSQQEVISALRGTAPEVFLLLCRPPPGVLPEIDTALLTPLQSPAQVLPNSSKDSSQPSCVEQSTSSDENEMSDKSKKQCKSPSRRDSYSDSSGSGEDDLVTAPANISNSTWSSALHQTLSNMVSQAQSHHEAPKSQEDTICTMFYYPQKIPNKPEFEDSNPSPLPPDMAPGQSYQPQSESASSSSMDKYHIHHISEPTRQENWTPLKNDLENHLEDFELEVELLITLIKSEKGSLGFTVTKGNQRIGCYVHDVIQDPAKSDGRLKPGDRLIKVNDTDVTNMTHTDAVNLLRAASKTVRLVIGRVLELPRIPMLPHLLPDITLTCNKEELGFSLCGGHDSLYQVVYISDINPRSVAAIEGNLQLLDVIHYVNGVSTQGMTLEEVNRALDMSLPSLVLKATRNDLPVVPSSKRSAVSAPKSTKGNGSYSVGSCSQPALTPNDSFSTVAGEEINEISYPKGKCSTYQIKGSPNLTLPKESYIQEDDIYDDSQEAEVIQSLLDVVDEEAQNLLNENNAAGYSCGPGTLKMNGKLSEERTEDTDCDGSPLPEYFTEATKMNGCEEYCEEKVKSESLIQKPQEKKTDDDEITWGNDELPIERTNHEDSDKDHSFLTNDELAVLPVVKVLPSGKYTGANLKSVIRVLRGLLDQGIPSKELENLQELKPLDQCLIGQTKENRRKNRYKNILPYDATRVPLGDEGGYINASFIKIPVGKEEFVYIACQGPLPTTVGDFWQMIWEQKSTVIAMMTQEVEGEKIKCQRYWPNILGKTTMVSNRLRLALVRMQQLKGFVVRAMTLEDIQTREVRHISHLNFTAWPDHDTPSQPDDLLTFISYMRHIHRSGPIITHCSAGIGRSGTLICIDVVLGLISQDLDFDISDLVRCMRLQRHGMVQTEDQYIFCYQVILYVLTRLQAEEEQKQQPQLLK

Compound `Cc1ccc(S(=O)(=O)NNC(=O)COc2ccc3cc(C(O)(C(F)(F)F)C(F)(F)F)c(O)cc3c2)cc1` has a pIC50 [1] of 4.81, a pIC50 [2] of 4.69 and a pIC50 [3] of 4.83. For the same compound, the Ratio IC50 [4] was over 7.
